From ChEMBL document CHEMBL1127564, “Studies on neurokinin antagonists. 4. Synthesis and structure-activity relationships of novel dipeptide substance P antagonists: N2-[(4R)-4-hydroxy-1-[(1-methyl-1H-indol-3-yl)carbonyl]-L-prolyl]-N- methyl-N-(phenylmethyl)-3-(2-naphthyl)-L-alaninamide and its related compounds” (J Med Chem, 1994) come the findings set out here.

In one experiment the target is Substance-P receptor (Cavia porcellus, UniProt P30547). The experiment is described as follows: In vitro binding affinity against substance P receptor using [3H]SP as radioligand in guinea pig lung membrane. The experiment is classed as cell membranes. An outline of the steps:
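Guinea pig lung membranes incubated with 1 nM [3H]SP, with or without test compound, 0.5 h at 4 °C in 50 mM Tris-HCl pH 7.5, 5 mM MnCl2, 0.02% BSA, chymostatin, leupeptin, bacitracin. Filtered on glass-fibre filters, radioactivity counted by scintillation. Specific binding defined as that displaced by 5 μM unlabeled SP. IC50 estimated from the displacement curve. Duplicate assays, usually a single experiment.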

The test system of experiment [1] is Cavia porcellus. The experiment is described as follows: In vivo inhibitory activity against airway edema induced by Substance P at a dose 10 mg/kg administered orally. The experiment is classed as functional. As to conditions: route oral. An outline of the steps: (§1)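 Male Hartley guinea pigs dosed orally with drug in DMSO solution, or with vehicle, 30 min before intravenous SP (1.3 μg/kg) given with Evans Blue (20 mg/kg) and heparin (200 IU/kg). Trachea and main bronchi removed 10 min after challenge; dye extracted and read at 620 nm. Percent inhibition of edema reported, two animals per experiment.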

Experiment [2] has as its system Cavia porcellus. The experiment is described as follows: In vivo inhibitory activity against airway edema induced by Substance P at a dose 100 mg/kg administered orally. The experiment is classed as functional. As to conditions: route oral. An outline of the steps: as §1

pIC50: −log10 of the molar value.

Substance-P receptor, sequence (P30547 whole entry): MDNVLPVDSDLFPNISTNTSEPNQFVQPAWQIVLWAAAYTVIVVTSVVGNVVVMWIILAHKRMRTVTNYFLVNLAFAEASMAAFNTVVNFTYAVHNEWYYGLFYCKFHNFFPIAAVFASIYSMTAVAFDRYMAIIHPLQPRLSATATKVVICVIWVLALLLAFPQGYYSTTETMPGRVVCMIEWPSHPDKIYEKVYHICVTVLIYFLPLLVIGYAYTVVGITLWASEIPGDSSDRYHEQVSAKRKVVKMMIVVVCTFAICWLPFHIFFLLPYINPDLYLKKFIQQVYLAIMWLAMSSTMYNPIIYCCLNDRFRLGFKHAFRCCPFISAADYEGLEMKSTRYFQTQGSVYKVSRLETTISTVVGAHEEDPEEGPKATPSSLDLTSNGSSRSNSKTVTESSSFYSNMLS

Regarding `CC(C)n1cc(C(=O)N2C[C@H](O)CC2C(=O)N[C@H](Cc2ccccc2)C(=O)N(C)Cc2ccccc2)c2ccccc21` (stereo not given in full), the pIC50 – broadly, −log10 of the IC50, conventionally taken in molar units – at Substance-P receptor (read-out: IC50) is 7.80. Also, the inhibition in vivo (in general, the share of the control response that was lost under treatment) at 10 mg/kg with Cavia porcellus [1] was determined as 48%.

Turning to `CN(Cc1ccccc1)C(=O)[C@@H](Cc1ccccc1)NC(=O)C1C[C@@H](O)CN1C(=O)c1cc2ccccc2s1` (stereo not given in full), the negative-log IC50 (pIC50) on Substance-P receptor (read-out: IC50) is 7.70. Besides, 10 mg/kg produced 37% inhibition in vivo in the experiment with Cavia porcellus [1].

Take `CN(Cc1ccccc1)C(=O)[C@@H](Cc1ccc([N+](=O)[O-])cc1)NC(=O)C1C[C@@H](O)CN1C(=O)c1cn(C)c2ccccc12` (stereo not given in full): the inhibition in vivo at 100 mg/kg in the experiment with Cavia porcellus [2] is 39%. Also, the negative logarithm of the IC50 (pIC50) on Substance-P receptor (read-out: IC50) is 8.15. This compound also came in with an inhibition in vivo at 10 mg/kg in the experiment with Cavia porcellus [1] of 19%.

In the case of `CN(Cc1ccccc1)C(=O)[C@@H](Cc1ccccc1)NC(=O)C1C[C@@H](O)CN1C(=O)c1cn(CC(=O)O)c2ccccc12` (stereo not given in full), on Substance-P receptor (read-out: IC50), the negative logarithm of the IC50 (pIC50) was 7.30.

`CN(Cc1ccccc1)C(=O)[C@@H](Cc1cn(C=O)c2ccccc12)NC(=O)C1C[C@@H](O)CN1C(=O)c1cn(C)c2ccccc12` (stereo not given in full): the inhibition in vivo at 100 mg/kg in the experiment with Cavia porcellus [2] worked out at 21%. The negative-log IC50 (pIC50) on Substance-P receptor (read-out: IC50) is 8.46.

As for `CN(Cc1ccccc1)C(=O)[C@@H](Cc1csc2ccccc12)NC(=O)C1C[C@@H](O)CN1C(=O)c1cn(C)c2ccccc12` (stereo not given in full), 100 mg/kg produced 99% inhibition in vivo in the experiment with Cavia porcellus [2]. Moreover, the pIC50 at Substance-P receptor (read-out: IC50) is 7.99. In addition, in the experiment with Cavia porcellus [1], the inhibition in vivo at 10 mg/kg turned out to be 34%.

For `CN(Cc1ccccc1)C(=O)[C@@H](Cc1ccccc1F)NC(=O)C1C[C@@H](O)CN1C(=O)c1cn(C)c2ccccc12` (stereo not given in full), testing at 100 mg/kg in the experiment with Cavia porcellus [2] gave an inhibition in vivo of 35%. Besides, the negative logarithm of the IC50 (pIC50) on Substance-P receptor (read-out: IC50) is 7.85.

Take `CN(Cc1ccccc1)C(=O)[C@@H](Cc1ccccc1)NC(=O)C1CCN1C(=O)c1c[nH]c2ccccc12` (stereo not given in full): the pIC50 on Substance-P receptor (read-out: IC50) is 8.10.

In the case of `CN(Cc1ccccc1)C(=O)[C@@H](Cc1ccccc1)NC(=O)C1C[C@@H](O)CN1C(=O)/C=C/c1ccccc1` (stereo not given in full), at Substance-P receptor (read-out: IC50), the pIC50 is 8.05. This compound also gave an inhibition in vivo at 10 mg/kg in the experiment on Cavia porcellus [1] of 47%.

On to `CN(Cc1ccccc1)C(=O)[C@@H](Cc1ccc2cc(Cl)ccc2c1)NC(=O)C1C[C@@H](O)CN1C(=O)c1cn(C)c2ccccc12` (stereo not given in full), for which, on Substance-P receptor (read-out: IC50), the pIC50 is 7.56.

In the experiment on Cavia porcellus [2], `CN(Cc1ccccc1)C(=O)[C@@H](Cc1ccccc1)NC(=O)C1C[C@@H](O)CN1C(=O)c1cn(C)c2ccccc12` (stereo not given in full) displayed an inhibition in vivo at 100 mg/kg of 75%. Moreover, the inhibition in vivo at 10 mg/kg in the experiment on Cavia porcellus [1] was 51%.

For the compound `CN(Cc1ccccc1)C(=O)[C@@H](Cc1ccccc1)NC(=O)[C@H]1CCCN1C(=O)c1c[nH]c2ccccc12`, the IC50 entry at Substance-P receptor is listed as “Not Active”.

The compound `Cc1ccc2cc(C[C@@H](NC(=O)C3C[C@@H](O)CN3C(=O)c3cn(C)c4ccccc34)C(=O)N(C)Cc3ccccc3)ccc2c1` (stereo not given in full) had an inhibition in vivo at 100 mg/kg with Cavia porcellus [2] of 28%. Besides, the pIC50 on Substance-P receptor is 7.64.

`CN(Cc1ccccc1)C(=O)[C@@H](Cc1ccc2ccccc2c1)NC(=O)C1C[C@@H](O)CN1C(=O)c1cn(C)c2ccccc12` (stereo not given in full) registered an inhibition in vivo at 100 mg/kg in the experiment on Cavia porcellus [2] of 94%. In addition, on Substance-P receptor (read-out: IC50), the pIC50 was 8.77. The inhibition in vivo at 10 mg/kg in the experiment on Cavia porcellus [1] came out at 86%.

In the experiment on Cavia porcellus [2], `CN(Cc1ccccc1)C(=O)[C@@H](Cc1ccc2c(c1)CCCC2)NC(=O)C1C[C@@H](O)CN1C(=O)c1cn(C)c2ccccc12` (stereo not given in full) showed an inhibition in vivo at 100 mg/kg of 87%. Further, the negative logarithm of the IC50 (pIC50) at Substance-P receptor (read-out: IC50) was 7.94. In the experiment on Cavia porcellus [1], this compound had an inhibition in vivo at 10 mg/kg of 69%.

On to `COc1ccc(C[C@@H](NC(=O)C2C[C@@H](O)CN2C(=O)c2cn(C)c3ccccc23)C(=O)N(C)Cc2ccccc2)cc1` (stereo not given in full), for which testing at 100 mg/kg with Cavia porcellus [2] gave an inhibition in vivo of 91%. The pIC50 on Substance-P receptor (read-out: IC50) was 8.12. The same compound had an inhibition in vivo at 10 mg/kg in the experiment on Cavia porcellus [1] of 29%.

With `CN(Cc1ccccc1)C(=O)[C@@H](Cc1c[nH]c2ccccc12)NC(=O)C1C[C@@H](O)CN1C(=O)c1cn(C)c2ccccc12` (stereo not given in full), the inhibition in vivo at 100 mg/kg in the experiment on Cavia porcellus [2] worked out at 7%. Also, the pIC50 at Substance-P receptor (read-out: IC50) was 8.77.

As for `CN(Cc1ccccc1)C(=O)[C@@H](Cc1ccc2c(c1)OCCO2)NC(=O)C1C[C@@H](O)CN1C(=O)c1cn(C)c2ccccc12` (stereo not given in full), at 100 mg/kg the inhibition in vivo with Cavia porcellus [2] was 1%. Moreover, the pIC50 on Substance-P receptor (read-out: IC50) is 8.96.

Take `CN(Cc1ccccc1)C(=O)[C@@H](Cc1ccc(NS(C)(=O)=O)cc1)NC(=O)C1C[C@@H](O)CN1C(=O)c1cn(C)c2ccccc12` (stereo not given in full): the inhibition in vivo at 100 mg/kg with Cavia porcellus [2] came to 0%. The pIC50 at Substance-P receptor (read-out: IC50) was 7.60.

In the experiment on Cavia porcellus [2], `CN(Cc1ccccc1)C(=O)[C@@H](Cc1ccc(F)cc1)NC(=O)C1C[C@@H](O)CN1C(=O)c1cn(C)c2ccccc12` (stereo not given in full) had an inhibition in vivo at 100 mg/kg of 96%. Besides, the pIC50 at Substance-P receptor is 8.37. For the same compound, the inhibition in vivo at 10 mg/kg with Cavia porcellus [1] came out at 30%.

In turn, `CN(Cc1ccccc1)C(=O)[C@@H](Cc1cccc(F)c1)NC(=O)C1C[C@@H](O)CN1C(=O)c1cn(C)c2ccccc12` (stereo not given in full) came in with an inhibition in vivo at 100 mg/kg in the experiment with Cavia porcellus [2] of 85%. The compound also had a pIC50 at Substance-P receptor of 8.04.

`CN(Cc1ccccc1)C(=O)[C@@H](Cc1cccc(C(F)(F)F)c1)NC(=O)C1C[C@@H](O)CN1C(=O)c1cn(C)c2ccccc12` (stereo not given in full) came in with an inhibition in vivo at 100 mg/kg in the experiment with Cavia porcellus [2] of 66%. This compound had a pIC50 at Substance-P receptor of 8.46.

Consider `CN(Cc1ccccc1)C(=O)[C@@H](Cc1ccc(C(F)(F)F)cc1)NC(=O)C1C[C@@H](O)CN1C(=O)c1cn(C)c2ccccc12` (stereo not given in full), for which, in the experiment with Cavia porcellus [2], the inhibition in vivo at 100 mg/kg came out at 94%. Besides, the pIC50 on Substance-P receptor is 8.31. For the same compound, 10 mg/kg produced 83% inhibition in vivo in the experiment with Cavia porcellus [1].

Take `CN(Cc1ccccc1)C(=O)[C@@H](Cc1ccc(O)cc1)NC(=O)C1C[C@@H](O)CN1C(=O)c1cn(C)c2ccccc12` (stereo not given in full): in the experiment on Cavia porcellus [2], the inhibition in vivo at 100 mg/kg was found to be 11%. Further, the pIC50 at Substance-P receptor is 8.74.

As for `CN(C)CCn1cc(C(=O)N2C[C@H](O)CC2C(=O)N[C@H](Cc2ccccc2)C(=O)N(C)Cc2ccccc2)c2ccccc21` (stereo not given in full), the negative-log IC50 (pIC50) on Substance-P receptor (read-out: IC50) was 8.46. This compound also gave an inhibition in vivo at 10 mg/kg in the experiment with Cavia porcellus [1] of 2%.

In the case of `CN(Cc1ccccc1)C(=O)[C@@H](Cc1ccccc1)NC(=O)C(CCCCN)NC(=O)c1c[nH]c2ccccc12` (stereo not given in full), on Substance-P receptor (read-out: IC50), the pIC50 was 7.85.

As to `CN(Cc1ccccc1)C(=O)[C@@H](Cc1ccc(N)cc1)NC(=O)C1C[C@@H](O)CN1C(=O)c1cn(C)c2ccccc12` (stereo not given in full), the inhibition in vivo at 100 mg/kg in the experiment with Cavia porcellus [2] amounted to 0%. In addition, the pIC50 at Substance-P receptor (read-out: IC50) is 8.27.

In the case of `CN(Cc1ccccc1)C(=O)[C@@H](Cc1ccccc1)NC(=O)C1C[C@@H](O)CN1C(=O)CCc1ccccc1` (stereo not given in full), the pIC50 on Substance-P receptor (read-out: IC50) was 7.85. Further, 10 mg/kg produced 4% inhibition in vivo in the experiment with Cavia porcellus [1].

`CN(Cc1ccccc1)C(=O)[C@@H](Cc1ccccc1)NC(=O)C1CCC(O)CN1C(=O)c1c[nH]c2ccccc12` (stereo not given in full): the negative logarithm of the IC50 (pIC50) on Substance-P receptor (read-out: IC50) is 6.54.

As to `CN(Cc1ccccc1)C(=O)[C@@H](Cc1ccccc1)NC(=O)C(CC(=O)O)NC(=O)c1c[nH]c2ccccc12` (stereo not given in full), the IC50 result on Substance-P receptor is listed as “Not Active”.

With `CN(Cc1ccccc1)C(=O)[C@@H](Cc1ccccc1)NC(=O)C(CC(N)=O)NC(=O)c1c[nH]c2ccccc12` (stereo not given in full), the pIC50 at Substance-P receptor (read-out: IC50) is 8.05.

With `CN(Cc1ccccc1)C(=O)[C@@H](Cc1ccccc1)NC(=O)C(CO)NC(=O)c1c[nH]c2ccccc12` (stereo not given in full), the pIC50 on Substance-P receptor (read-out: IC50) was 7.96.

As to `CN(Cc1ccccc1)C(=O)[C@@H](Cc1ccccc1)NC(=O)C1C[C@@H](O)CN1C(=O)c1[nH]nc2ccccc12` (stereo not given in full), the pIC50 at Substance-P receptor (read-out: IC50) was 8.30. In the experiment on Cavia porcellus [1], this compound yielded an inhibition in vivo at 10 mg/kg of 0%.

At Substance-P receptor, `CN(Cc1ccccc1)C(=O)[C@@H](Cc1ccccc1)NC(=O)C1C[C@@H](O)CN1C(=O)CCCc1ccccc1` (stereo not given in full) gave a pIC50 of 7.49.

In the case of `CN(Cc1ccccc1)C(=O)[C@@H](Cc1ccccc1)NC(=O)C1C[C@@H](O)CN1C(=O)Cc1ccccc1` (stereo not given in full), the pIC50 at Substance-P receptor (read-out: IC50) is 6.86.

For `CN(Cc1ccccc1)C(=O)[C@@H](Cc1ccccc1)NC(=O)C1CCCN1C(=O)c1c[nH]c2ccccc12` (stereo not given in full), on Substance-P receptor (read-out: IC50), the pIC50 was 8.27.

Regarding `CN(Cc1ccccc1)C(=O)C(Cc1ccccc1)NC(=O)C1C[C@H](O)CN1C(=O)c1c[nH]c2ccccc12` (single isomer, unassigned), the pIC50 at Substance-P receptor (read-out: IC50) was 8.34.

As to `CN(Cc1ccccc1)C(=O)C(Cc1ccccc1)NC(=O)C1C[C@@H](O)CN1C(=O)c1c[nH]c2ccccc12` (single isomer, unassigned), testing at 100 mg/kg with Cavia porcellus [2] gave an inhibition in vivo of 8%. On Substance-P receptor (read-out: IC50), the pIC50 was 8.13.
